Assay outcomes (PubChem BioAssay)
SR-BI uptake up = activators of SR-BI mediated HDL lipid uptake; CHO ldlA[mSR-BI] cells, DiI-HDL uptake fluorescence, 3 h; 100 = double the neutral-control signal; activation, % at 12.5 µM; 320,000 compounds, 0.096% hits; AID 504775;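 active = mean replicate activation of at least 60% and every replicate at or above 60%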;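 note: 0% = median plate neutral-control signal and 100% = twice that signal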
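Test system: SR-BI-overexpressing, LDLR-lacking CHO cells. Measured by: DiI fluorescence, bottom read. Medium: Ham's F12 with 0.5% BSA, HEPES 25 mM, pH 7.4. Timing: 3 h uptake period with compound, 37 °C.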
SR-BI DiI inh = inhibitors of mouse SR-BI mediated HDL lipid uptake | Q61009 | ldlA[mSR-BI] CHO cells, DiI-HDL uptake fluorescence, 3 h | inhibition, % at 12.5 µM | 320,000 compounds, 0.96% hits;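 active = mean replicate inhibition of at least 70% and a set share of replicates each scoring 70 or more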;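 note: 0% = median of neutral control wells and 100% = median of positive control wells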
PglD inh = blocks C. jejuni PglD acetyltransferase activity. inhibition, % at 12.5 µM. AID 602405. purified PglD enzyme, DTNB colorimetric CoA detection. 360,000 compounds, 0.098% hits; in the data active = inhibition above about 16%, passing the limit was not always enough
Rtt109 Vps75 = blocks Candida albicans Rtt109/Vps75 acetyltransferase activity; Q5AAJ8; AID 540336; purified Rtt109/Vps75, ThioGlo CoA-SH fluorescence, 4 h; 330,000 compounds, 0.16% hits; inhibition, % at 34.9 µM;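 active = inhibition of at least 50% in every replicate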
Target sequence (Q5AAJ8 whole entry, looked up): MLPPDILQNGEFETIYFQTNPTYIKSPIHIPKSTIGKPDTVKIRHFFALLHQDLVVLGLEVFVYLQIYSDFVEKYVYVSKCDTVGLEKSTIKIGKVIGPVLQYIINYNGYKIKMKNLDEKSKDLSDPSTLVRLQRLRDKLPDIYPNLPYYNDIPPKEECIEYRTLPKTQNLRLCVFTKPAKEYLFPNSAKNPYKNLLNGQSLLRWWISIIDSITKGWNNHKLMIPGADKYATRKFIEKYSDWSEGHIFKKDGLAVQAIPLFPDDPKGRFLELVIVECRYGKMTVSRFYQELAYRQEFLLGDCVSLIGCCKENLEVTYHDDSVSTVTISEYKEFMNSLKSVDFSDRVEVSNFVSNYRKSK
HIV Env fusion = blocks HIV Env-driven cell-cell fusion; HeLa-JRFL Env/CEM21 cell fusion, luciferase; inhibition, % at 12.3 µM; 360,000 compounds, 1.1% hits; AID 651610;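 active = mean replicate inhibition score of at least 50 and every replicate individually at or above 50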;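 note: 0% = plate neutral controls and 100% = maraviroc near 300 nM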
N-glyco inh = N-linked glycosylation inhibition | D54 ERlucT glycosylation luciferase reporter, 24 h; percent of 100 nM tunicamycin response | reporter increase, % at 12.5 µM | 360,000 compounds, 0.23% hits;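 active = mean luciferase reporter signal, scaled so untreated is 0 and the glycosylation-blocking control 100, at or above a set limit in every replicate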;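 note: luciferase carries N-glycosylation sites so blocking glycosylation raises the light; 0% = median of neutral control wells and 100% = median of 100 nM tunicamycin wells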
* hit, by the source's call; ? = inconclusive; · = no result shown; [ ] = dose if it differs, or a comment. Sampled rows, rich in hits. Any-hit rate of the full collection: about 1.9%.

SMILES	SR-BI uptake up	SR-BI DiI inh	PglD inh	Rtt109 Vps75	HIV Env fusion	N-glyco inh
COc1cc(C2=NC(CO)(CO)CO2)cc(OC)c1OC	448.4*	-448.4	11.4	-10.7	-1.4	1.6
C[C@@H]1CN([C@@H](C)CO)C(=O)c2cc(C#CC3CCCC3)cnc2O[C@@H]1CN(C)Cc1ccncc1	·	·	-1.9	·	-8.5[16.7 µM]	·
CCN=C1S/C(=C/c2ccc(-c3ccc(F)cc3)o2)C(=O)N1CC	-72.0	72.0*	-2.3	-1.6	20.6	1.1
O=C(Cc1ccccn1)NCC[C@@H]1CC[C@@H](NC(=O)Nc2ccc(Cl)cc2)[C@H](CO)O1	·	·	11.4	·	·	·
CCCC(=O)NC(c1cccs1)c1cc(Cl)c2cccnc2c1O (centres undefined)	-12.0	12.0	·	-13.5	73.8*	-0.1
Cc1ccc(-c2nnn(CC(=O)N(CC3CCCO3)C(C(=O)NC3CCCCC3)c3ccc(F)cc3)n2)o1 (centres undefined)	-9.7	9.7	-3.1	5.0	116.3*	-1.4
Cc1ccc(/C=N/Nc2ccc(C(=O)O)cc2)s1	5.8	-5.8	5.7	20.7	63.7*	-19.1
CC(=O)N(C)C[C@H]1Oc2cc(C3=CCCCC3)ccc2S(=O)(=O)N([C@@H](C)CO)C[C@H]1C	·	·	·	·	8.3[16.7 µM]	·
O=C(C[C@@H]1CC[C@@H](NC(=O)Nc2ccc3c(c2)OCO3)[C@H](CO)O1)NCc1ccc(F)cc1	·	·	-0.5	·	-11.4[16.7 µM]	·
COc1ccc(-c2[nH]c(-c3ccc(C)cc3)nc2SCC(=O)NC2CCCC2)cc1	-80.1	80.1*	3.0	-14.8	13.4	-1.3
C[C@H](CO)N1C[C@H](C)[C@H](CN(C)C(=O)CCC(F)(F)F)OCCCC[C@H](C)Oc2ccc(NC(=O)NC3CCCCC3)cc2C1=O	·	·	2.1	·	-19.2[16.7 µM]	·
O=c1c2ccccc2sn1-c1cc(S(=O)(=O)N2CCOCC2)ccc1N1CCOCC1	40.7	-40.7	-3.2	121.9*	-34.8	2.2
CCC(=O)N1C[C@@H](C)[C@@H](OC)CN(C)C(=O)c2ccc(NC(=O)c3ccc(F)cc3)cc2OC[C@H]1C	·	·	1.6	·	·	·
COc1ccc(NC(=O)Nc2cccc3c2O[C@@H](CN(C)S(=O)(=O)c2ccc(Cl)cc2)[C@H](C)CN([C@@H](C)CO)C3=O)cc1	·	·	0.7	·	-15.3[16.7 µM]	·
C[C@@H]1CCCCO[C@@H](CN(C)C(=O)Nc2cccc3ccccc23)[C@H](C)CN([C@H](C)CO)C(=O)c2cc(NC(=O)c3ccncc3)ccc2O1	·	·	-0.8	·	8.6[16.7 µM]	·
C[C@@H]1CN([C@@H](C)CO)C(=O)c2cc(C3=CCCCC3)cnc2O[C@H]1CN(C)S(C)(=O)=O	·	·	·	·	-8.6[16.7 µM]	·
COc1cccc(-c2nc(N3CCN(C)CC3)c3ccccc3n2)c1O	·	·	·	14.8	-61.9	129.3*
Oc1ccccc1CNc1cnc2ccccc2c1	10.3	-10.3	4.9	56.7*	·	-2.0
CCCC(=O)Nc1nc(C)c(-c2csc(Nc3cc(OC)ccc3OC)n2)s1	-94.0	94.0*	2.1	-4.5	-19.7	-5.3
CO[C@H](CN(C)S(=O)(=O)c1ccc(Cl)cc1)[C@H](C)CN([C@H](C)CO)S(=O)(=O)c1cccc(Cl)c1	·	·	3.0	·	56.0*[16.7 µM]	·
Cc1ccc2nc(NC(=O)C3CCN(S(=O)(=O)c4cccs4)CC3)sc2c1	-22.6	22.6	0.1	3.7	79.8*	-11.0
CCc1cc2c(=O)c(-c3ccc4c(c3)OCO4)coc2c(CN(C)C)c1O	-79.4	79.4*	10.6	-8.2	12.1	-4.0
CC(C)C(OC(=O)c1ccc(Cl)nc1)C(=O)NC1CCCCC1 (centres undefined)	·	·	-5.6	-3.7	-4.5	0.0
C[C@H](CO)N1C[C@H](C)[C@@H](CN(C)Cc2cccnc2)Oc2cc(C#CC3CCCC3)ccc2S1(=O)=O	·	·	-1.8	·	21.7[16.7 µM]	·
C[C@H]1CN([C@@H](C)CO)C(=O)c2cc(N(C)C)ccc2O[C@H]1CN(C)C(=O)NC1CCCCC1	·	·	-3.6	·	3.3[16.7 µM]	·
SMILES	SR-BI uptake up	SR-BI DiI inh	PglD inh	Rtt109 Vps75	HIV Env fusion	N-glyco inh
CCc1sc(C(=O)Nc2ccc3c(c2)OCO3)cc1C	-54.2	54.2	4.2	4.0	-10.5	-3.0
O=C(Nc1ccccc1)N1C[C@@H]2[C@H](c3ccccc31)[C@H](CO)N2C(=O)c1ccncc1	·	·	3.4	·	·	·
C[C@@H]1CN([C@H](C)CO)C(=O)c2cc(NS(=O)(=O)c3ccccc3)ccc2O[C@@H](C)CCCCO[C@@H]1CN(C)C	·	·	0.3	·	-1.5[16.7 µM]	·
CN1CCN(c2nc(-c3ccccc3O)nc3ccccc23)CC1	-30.0	30.0	·	10.3	-6.6	21.4
O=C(C1CCN(S(=O)(=O)c2ccccc2)CC1)N1CCN(c2ccccc2)CC1	8.0	-8.0	0.1	5.4	60.7*	-3.7
O=C(NC1CCCCC1)N[C@H]1CC[C@H](CCNS(=O)(=O)c2ccc(F)cc2)O[C@@H]1CO	·	·	1.6	·	-9.3[16.7 µM]	·
COC(=O)c1ccc(C)c(NS(=O)(=O)c2ccc3c(c2)OCCO3)c1	8.2	-8.2	4.6	22.1	·	30.8*
Cc1nn(C)c(C)c1S(=O)(=O)N1CCCC(C(=O)N2CCN(c3ccc(Cl)cc3)CC2)C1 (centres undefined)	-50.6	50.6	-3.4	6.6	63.3*	-1.1
COc1cc(Br)c(/C=C/c2ccc3cccc(O)c3n2)cc1OC	·	·	-2.9	-2.6	7.0	?
COc1ccccc1Nc1ccc(N)cc1	-83.9	83.9*	·	7.0	5.1	1.7
COc1ccc2c(c1)[C@H]1[C@H](CO2)[C@H](c2ccccc2)[C@]2(C)C(=O)Nc3cc(OC)c(OC)cc3C(=O)N12	-16.5	16.5	-5.5	9.9	102.0*	59.2*
CCN(CC)c1nc(Nc2ccccc2)nc(Oc2ccc(=O)[nH]n2)n1	-25.7	25.7	·	2.5	90.9*	-1.6
O=C(COC(=O)c1cccc(Br)c1)NC1CCCCCCC1	·	·	-4.0	·	58.3*	1.7
Cc1noc(C)c1NC(=O)N(C)C[C@@H]1Oc2c(NC(=O)c3ccc(-c4nccs4)cc3)cccc2C(=O)N([C@@H](C)CO)C[C@@H]1C	·	·	1.1	·	·	·
CC(C)CNC(=O)c1cc(-c2ccco2)on1	19.6	-19.6	-1.0	9.4	·	4.7
Fc1ccc(-c2nc(-c3cccs3)[nH]c2-c2ccc(F)cc2)cc1	-58.8	58.8	-0.2	6.5	·	-2.7
COc1ccc2nc(-c3ccco3)c(-c3ccco3)nc2c1	-11.1	11.1	2.9	-1.6	·	32.7*
COc1cc2c(cc1NC(=O)/C=C/c1ccccc1)oc1ccccc12	-79.9	79.9*	·	-0.9	·	1.3
CCN(C[C@H]1N[C@@](CC)(C(=O)OC)[C@H]2C(=O)N(Cc3ccccc3)C(=O)[C@@H]12)C(=O)Nc1ccc(Cl)cc1	-37.5	37.5	-4.1	-15.4	86.0*	1.6
